Assay results pooled from the literature.
CNR2: Cannabinoid receptor 2 (CNR2, Homo sapiens, UniProt P34972)
Ribonuclease H1: Ribonuclease H1 (Homo sapiens, UniProt O60930)
F10: Coagulation factor X (F10, Homo sapiens, UniProt P00742)

The Ki of `COc1cc2c(cc1OC)CN(CCc1ccc(NC(=O)c3cccc4c(=O)c5cccc(OC)c5[nH]c34)cc1)CC2` is reported as greater than 10000 nM (D(1B) dopamine receptor (DRD5, Homo sapiens, UniProt P21918); cell-free assay).
`CC[C@H](C)[C@@H](C(=O)N1CCC[C@H]1c1nccs1)N(C)C(=O)[C@H](CC(C)C)N(C)C(=O)[C@H](Cc1ccc(OC)cc1)N(C)C(=O)/C=C(\C)OC` has an IC50 of 17700 nM (CNR2; β-arrestin recruitment, antagonist).
For `Cc1ccc(NC(=O)c2c(Nc3ccccc3)[nH]c(=O)n(O)c2=O)cc1`, the IC50 was greater than 10000 nM (Ribonuclease H1; enzyme activity, inhibitor).
`CCCCC/C=C\[C@H](C)/C=C\C/C=C\Cc1ccccc1CCCC(=O)OC(CO)CO` gave an EC50 of 4180 nM (CNR2; β-arrestin recruitment, agonist).
For `c1cncc([C@@H]2CCCN2)c1`, the Ki was 87.1 nM (Neuronal acetylcholine receptor; alpha2/beta2 (Rattus norvegicus, UniProt P12389+P12390); cell-free assay, radioligand).
For `COc1ccc(CCCCC(=O)C(F)(F)C(F)(F)F)cc1`, the IC50 was 170 nM (85/88 kDa calcium-independent phospholipase A2 (PLA2G6, Homo sapiens, UniProt O60733); enzyme activity, inhibitor).
The Ki of `CC(C)(NC(=O)c1nn(CCCCC(F)(F)F)c2ccccc12)c1cccc(C(N)=O)c1` is reported as 300 nM (CNR2; ligand displacement, radioligand; cell membranes).
The IC50 of `O=C1Cc2cc(-c3ccco3)ccc2C(=O)N1O` is reported as 2390 nM (Ribonuclease H1; enzyme activity, inhibitor).
`N=C(N)NCCC[C@H](NC(=O)[C@H](Cc1ccccc1)NC(=O)[C@H](CCC(N)=O)NC(=O)OCc1ccccc1)C(=O)c1nccs1` gave a Ki of 16 nM (F10; cell-free assay).
`CCCCC/C=C\[C@H](C)/C=C\C/C=C\Cc1ccccc1CCCC(=O)N[C@H](C)CO` has an EC50 of 751 nM (CNR2; cAMP, agonist).
`C[C@H](NC(=O)[C@H](CCC(N)=O)NC(=O)CCCCNC(=N)N)C(=O)N[C@@H](CCCNC(=N)N)C(=O)c1nc2ccccc2s1` has a Ki of 85 nM (F10; cell-free assay).
`CC(C)(NC(=O)c1nn(CCCCC#N)c2ccccc12)c1cccc(C(N)=O)c1` has a Ki of 780 nM (CNR2; ligand displacement, radioligand; cell membranes).
For `CCCCC/C=C\C/C=C\C/C=C\Cc1ccccc1CCCC(=O)N[C@H](C)CO`, the EC50 was 14.7 nM (CNR2; β-arrestin recruitment, agonist).
With `CC(C)(NC(=O)c1nn(CC2CCCC2)c2ccccc12)c1cccc(C(N)=O)c1` the Ki was 110 nM (CNR2; ligand displacement, radioligand; cell membranes).
`O=[N+]([O-])c1ccc(O)c([N+](=O)[O-])c1` has a Kd of greater than 50000 nM (Casein kinase I isoform alpha (CSNK1A1, Homo sapiens, UniProt P48729); binding, SPR).
`CC(C)(C#N)CCCn1nc(C(=O)NC(C)(C)c2cccc(C(N)=O)c2)c2ccccc21` gave a Ki of 130 nM (CNR2; ligand displacement, radioligand; cell membranes).
With `CCCCCc1ccccc1C/C=C\C/C=C\C/C=C\CCCC(=O)N[C@H](C)CO` the EC50 was 436 nM (CNR2; β-arrestin recruitment, agonist).
